In brackets after ≈: the same amount, converted by molar mass.
Key:
Candida albicans [1] = test: Antifungal activity against ITC and FLC-susceptible Candida albicans ATCC MYA-2310 incubated for 48 hrs by modified CLSI M27-A3 protocol based method; format: functional; settings: ATCC MYA-2310, 48 h
Candida albicans [2] = test: Antifungal activity against ITC and FLC-susceptible Candida albicans ATCC MYA-2876 incubated for 48 hrs by modified CLSI M27-A3 protocol based method; format: functional; settings: ATCC MYA-2876, 48 h
Procedure, shortened: (§1)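 Because these Candida strains show trailing growth, MIC-2 was read, meaning 50% growth inhibition. Caspofungin and voriconazole were tested here; other controls came from earlier work.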

[3] = Selectivity index, ratio of EC50 for toxicity in human BEAS2B cells to MIC50 for antifungal activity against ITC and FLC-susceptible Candida albicans ATCC MYA-2876; format: cell-based; settings: BEAS-2B cells, read-out: Selectivity Index
Procedure, shortened: (§2)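 Ratio of the compound's EC50 against BEAS-2B cells to its MIC against the named C. albicans strain. […] For C. albicans strains other than ATCC 10231, trailing growth meant MIC-2 was taken, meaning 50% growth inhibition.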

[4] = Selectivity index, ratio of EC50 for toxicity in human A549 cells to MIC50 for antifungal activity against ITC and FLC-susceptible Candida albicans ATCC MYA-2310; format: cell-based; settings: read-out: Selectivity Index
Procedure, shortened: (§3)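 Selectivity index is the EC50 against the mammalian line (A549 or BEAS-2B) divided by the MIC against the given fungal strain.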

Candida parapsilosis = test: Antifungal activity against Candida parapsilosis ATCC 22019 incubated for 48 hrs by modified CLSI M27-A3 protocol based method; format: functional; settings: Lodderomyces parapsilosis, ATCC 22019, 48 h; read-out: MIC100
Procedure, shortened: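 For C. albicans ATCC 10231, C. krusei ATCC 6258 and C. parapsilosis ATCC 22019, MIC-0 was read, meaning complete growth inhibition. For azole controls, MIC-2 (50% growth inhibition) was reported instead. Caspofungin and voriconazole were tested here; other controls came from earlier work.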

[5] = Selectivity index, ratio of EC50 for toxicity in human A549 cells to MIC50 for antifungal activity against ITC and FLC-resistant Candida albicans ATCC MYA-90819; format: cell-based; settings: read-out: Selectivity Index; procedure, shortened: as §3
[6] = Hemolytic activity in mouse erythrocytes assessed as hemolysis level at 125 ug/ml incubated for 1 hr at 37 degC; format: ADME, cell-based, Erythrocyte; settings: read-out: Activity
Procedure, shortened: (§4)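 Mouse erythrocytes incubated 1 h at 37 °C with test agents over 1.95 to 125 µg/mL. Percent lysis is read for each concentration.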

[7] = Selectivity index, ratio of […] for toxicity in human BEAS2B cells to MIC50 for antifungal activity against Aspergillus nidulans ATCC 38163; format: cell-based; settings: BEAS-2B cells, read-out: Selectivity Index
[8] = Selectivity index, ratio of EC50 for toxicity in human A549 cells to MIC50 for antifungal activity against ITC and FLC-resistant Candida albicans ATCC MYA-1003; format: cell-based; settings: read-out: Selectivity Index; procedure, shortened: as §3
[9] = Selectivity index, ratio of EC50 for toxicity in human A549 cells to MIC50 for antifungal activity against Candida albicans ATCC 64124; format: cell-based; settings: read-out: Selectivity Index; procedure, shortened: as §3
Aspergillus nidulans = test: Antifungal activity against Aspergillus nidulans ATCC 38163 incubated for 48 hrs by CLSI M38-A2 protocol based method; format: functional; settings: ATCC 38163, 48 h, read-out: MIC100
[10] = Selectivity index, ratio of EC50 for toxicity in human BEAS2B cells to MIC100 for antifungal activity against Candida albicans ATCC 10231; format: cell-based; settings: BEAS-2B cells, read-out: Selectivity Index; procedure, shortened: as §3
[11] = Selectivity index, ratio of […] for toxicity in human A549 cells to MIC50 for antifungal activity against Aspergillus nidulans ATCC 38163; format: cell-based; settings: read-out: Selectivity Index
[12] = Selectivity index, ratio of EC50 for toxicity in human BEAS2B cells to MIC for antifungal activity against Candida parapsilosis ATCC 22019; settings: BEAS-2B cells
[13] = Selectivity index, ratio of EC50 for toxicity in human A549 cells to MIC for antifungal activity against Candida parapsilosis ATCC 22019
[14] = Toxicity in human BEAS2B cells assessed as reduction in cell viability incubated for 24 hrs by resazurin dye based assay; settings: BEAS-2B cells
Procedure, shortened: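 Toxicity tested in the nucleated lines A549 and BEAS-2B to give EC50 values. Selectivity index is EC50 against the mammalian line divided by the MIC against a given fungal strain.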

Candida albicans [15] = test: Antifungal activity against ITC and FLC-resistant Candida albicans ATCC 1237 incubated for 48 hrs by modified CLSI M27-A3 protocol based method; format: functional; settings: ATCC 1237, 48 h; procedure, shortened: as §1
[16] = Selectivity index, ratio of […] for toxicity in human A549 cells to MIC50 for antifungal activity against Aspergillus flavus ATCC MYA-3631; format: cell-based; settings: read-out: Selectivity Index
Nakaseomyces glabratus = test: Antifungal activity against Candida glabrata ATCC 2001 incubated for 48 hrs by modified CLSI M27-A3 protocol based method; format: functional; settings: ATCC 2001, 48 h
[17] = Selectivity index, ratio of […] for toxicity in human BEAS2B cells to MIC50 for antifungal activity against Aspergillus terreus ATCC MYA-3633; format: cell-based; settings: BEAS-2B cells, read-out: Selectivity Index
[18] = Selectivity index, ratio of EC50 for toxicity in human A549 cells to MIC50 for antifungal activity against Candida glabrata ATCC 2001; format: cell-based; settings: read-out: Selectivity Index; procedure, shortened: as §3
[19] = Selectivity index, ratio of EC50 for toxicity in human A549 cells to MIC50 for antifungal activity against Candida krusei ATCC 6258
[20] = Selectivity index, ratio of EC50 for toxicity in human A549 cells to MIC50 for antifungal activity against ITC and FLC-resistant Candida albicans ATCC 1237; format: cell-based; settings: read-out: Selectivity Index; procedure, shortened: as §3
[21] = Hemolytic activity in mouse erythrocytes assessed as hemolysis level at 15.6 ug/ml incubated for 1 hr at 37 degC; format: ADME, cell-based, Erythrocyte; settings: read-out: Activity; procedure, shortened: as §4
[22] = Selectivity index, ratio of EC50 for toxicity in human BEAS2B cells to MIC50 for antifungal activity against ITC and FLC-resistant Candida albicans ATCC MYA-90819; format: cell-based; settings: BEAS-2B cells, read-out: Selectivity Index; procedure, shortened: as §2
[23] = Hemolytic activity in mouse erythrocytes assessed as hemolysis level at 7.8 ug/ml incubated for 1 hr at 37 degC; format: ADME, cell-based, Erythrocyte; settings: read-out: Activity; procedure, shortened: as §4
in vitro = settings: mouse, mouse erythrocytes
Aspergillus flavus = test: Antifungal activity against Aspergillus flavus ATCC MYA-3631 incubated for 48 hrs by CLSI M38-A2 protocol based method; format: functional; settings: ATCC MYA-3631, 48 h, read-out: MIC100
Candida albicans [24] = test: Antifungal activity against ITC and FLC-resistant Candida albicans ATCC MYA-1003 incubated for 48 hrs by modified CLSI M27-A3 protocol based method; format: functional; settings: ATCC MYA-1003, 48 h; procedure, shortened: as §1
[25] = Hemolytic activity in mouse erythrocytes assessed as hemolysis level at 1.95 ug/ml incubated for 1 hr at 37 degC; format: ADME, cell-based, Erythrocyte; settings: read-out: Activity; procedure, shortened: as §4
[26] = Selectivity index, ratio of EC50 for toxicity in human BEAS2B cells to MIC50 for antifungal activity against Candida albicans ATCC 64124; format: cell-based; settings: BEAS-2B cells, read-out: Selectivity Index; procedure, shortened: as §3
[27] = Selectivity index, ratio of EC50 for toxicity in human BEAS2B cells to MIC50 for antifungal activity against ITC and FLC-resistant Candida albicans ATCC 1237; format: cell-based; settings: BEAS-2B cells, read-out: Selectivity Index; procedure, shortened: as §3

| SMILES | MIC50 (Candida albicans [1]) | MIC50 (Candida albicans [2]) | selectivity ratio [3] | selectivity ratio [4] | MIC (Candida parapsilosis) | selectivity ratio [5] | hemolysis at 1 h, 125 ug/ml [6] | selectivity ratio [7] | selectivity ratio [8] | selectivity ratio [9] | MIC (Aspergillus nidulans) | selectivity ratio [10] | selectivity ratio [11] | selectivity ratio [12] | selectivity ratio [13] | EC50 at 24 h [14] | MIC50 (Candida albicans [15]) | selectivity ratio [16] | MIC50 (Nakaseomyces glabratus) | selectivity ratio [17] | other results |
| --- | --- | --- | --- | --- | --- | --- | --- | --- | --- | --- | --- | --- | --- | --- | --- | --- | --- | --- | --- | --- | --- |
| CCCCCC(O)(Cn1cncn1)c1ccccc1Cl (stereo unspecified) | 3.3 µM (≈ 0.97 µg/mL) | 3.3 µM (≈ 0.97 µg/mL) | 32 | 32 | 0.41 µM (≈ 0.12 µg/mL) | 65 | 81% | 32 | 4 | 1 | 3.3 µM (≈ 0.97 µg/mL) | 4 | 32 | 261 | 261 | > 31.3 µg/mL | 3.3 µM (≈ 0.97 µg/mL) | 1 | 3.3 µM (≈ 0.97 µg/mL) | 2 | selectivity ratio [18]: 32; selectivity ratio [19]: 32; selectivity ratio [20]: 32; hemolysis at 1 h, 15.6 ug/ml [21]: 0%; selectivity ratio [22]: 65; hemolysis at 1 h, 7.8 ug/ml [23]: 0%; hemolysis at 1 h, 62.5 ug/ml (in vitro): 0%; MIC (Aspergillus flavus): > 106 µM; MIC50 (Candida albicans [24]): 26.5 µM (≈ 7.79 µg/mL); hemolysis at 1 h, 1.95 ug/ml [25]: 0%; selectivity ratio [26]: 1; selectivity ratio [27]: 32 |
| CCCCCCCCC(O)(Cn1cncn1)c1ccc(F)cc1F (stereo unspecified) | 5.8 µM (≈ 1.96 µg/mL) | 5.8 µM (≈ 1.96 µg/mL) | 7 | 6 | ≤ 0.18 µM | 6 | 97.1% | 27 | 6 | 3 | 1.4 µM (≈ 0.472 µg/mL) | 7 | 25 | 217 | 200 | 13 µg/mL (≈ 38.5 µM) | 5.8 µM (≈ 1.96 µg/mL) | 0.4 | 5.8 µM (≈ 1.96 µg/mL) | 2 | selectivity ratio [18]: 6; selectivity ratio [19]: 50; selectivity ratio [20]: 6; hemolysis at 1 h, 15.6 ug/ml [21]: 66.7%; selectivity ratio [22]: 7; hemolysis at 1 h, 7.8 ug/ml [23]: 46.8%; hemolysis at 1 h, 62.5 ug/ml (in vitro): 69%; MIC (Aspergillus flavus): 92.8 µM (≈ 31.3 µg/mL); MIC50 (Candida albicans [24]): 5.8 µM (≈ 1.96 µg/mL); hemolysis at 1 h, 1.95 ug/ml [25]: 0%; selectivity ratio [26]: 3; selectivity ratio [27]: 7 |
| CCCCCC(O)(Cn1cncn1)c1ccc(Cl)cc1Cl (stereo unspecified) | 5.9 µM (≈ 1.94 µg/mL) | 3 µM (≈ 0.985 µg/mL) | 32 | 17 | < 0.09 µM | 17 | 100% | 65 | 34 | 17 | 1.5 µM (≈ 0.492 µg/mL) | 130 | 69 | 1040 | 1100 | > 31.3 µg/mL | 5.9 µM (≈ 1.94 µg/mL) | 8 | 5.9 µM (≈ 1.94 µg/mL) | 8 | selectivity ratio [18]: 17; selectivity ratio [19]: 69; selectivity ratio [20]: 17; hemolysis at 1 h, 15.6 ug/ml [21]: 0%; selectivity ratio [22]: 16; hemolysis at 1 h, 7.8 ug/ml [23]: 0%; hemolysis at 1 h, 62.5 ug/ml (in vitro): 100%; MIC (Aspergillus flavus): 11.9 µM (≈ 3.91 µg/mL); MIC50 (Candida albicans [24]): 3 µM (≈ 0.985 µg/mL); hemolysis at 1 h, 1.95 ug/ml [25]: 0%; selectivity ratio [26]: 16; selectivity ratio [27]: 16 |
